Data: ChEMBL document CHEMBL1137674, “Synthesis and antibacterial evaluation of novel 4-alkyl substituted phenyl beta-aldehyde ketone derivatives” (2009)
In brackets after ≈: the same amount, converted by molar mass.

Key:
Assay type in all cases: functional
Staphylococcus aureus [1] = assay: Antimicrobial activity against Staphylococcus aureus ATCC 25923 after 16 to 18 hrs by agar dilution method
Summary of the method: (§1)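 Agar dilution following NCCLS/CLSI, with twofold serial dilutions of the compounds and reference drugs in Mueller-Hinton agar. Inocula were overnight cultures (16-18 h, 37 °C) adjusted to 0.5 McFarland. Compounds were dissolved in DMSO, which served as the control. MIC was taken as the lowest concentration preventing viable growth after 16-18 h incubation.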

Escherichia coli = assay: Antimicrobial activity against Escherichia coli ATCC 25922 after 16 to 18 hrs by agar dilution method; summary of the method: as §1
Pseudomonas aeruginosa = assay: Antimicrobial activity against Pseudomonas aeruginosa ATCC 27853 after 16 to 18 hrs by agar dilution method; summary of the method: as §1
Staphylococcus aureus [2] = assay: Antimicrobial activity against methicillin-resistant Staphylococcus aureus isolate 4 after 16 to 18 hrs by agar dilution method
Summary of the method: (§2)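 Agar dilution MIC on Mueller-Hinton agar with the test agents mixed into the medium. MIC was read as the lowest concentration preventing viable growth after 16–18 h incubation.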

Staphylococcus aureus [3] = assay: Antimicrobial activity against methicillin-resistant Staphylococcus aureus isolate 3 after 16 to 18 hrs by agar dilution method; summary of the method: as §2
Staphylococcus aureus [4] = assay: Antimicrobial activity against methicillin-resistant Staphylococcus aureus isolate 2 after 16 to 18 hrs by agar dilution method; summary of the method: as §2
Staphylococcus aureus [5] = assay: Antimicrobial activity against methicillin-resistant Staphylococcus aureus isolate 5 after 16 to 18 hrs by agar dilution method; summary of the method: as §2
Staphylococcus aureus [6] = assay: Antimicrobial activity against methicillin-resistant Staphylococcus aureus isolate 1 after 16 to 18 hrs by agar dilution method; summary of the method: as §2
Staphylococcus aureus [7] = assay: Antimicrobial activity against Staphylococcus aureus isolate 3 after 16 to 18 hrs by agar dilution method
Staphylococcus aureus [8] = assay: Antimicrobial activity against Staphylococcus aureus isolate 6 after 16 to 18 hrs by agar dilution method
Staphylococcus aureus [9] = assay: Antimicrobial activity against Staphylococcus aureus isolate 8 after 16 to 18 hrs by agar dilution method; summary of the method: as §2
Staphylococcus aureus [10] = assay: Antimicrobial activity against Staphylococcus aureus isolate 4 after 16 to 18 hrs by agar dilution method
Staphylococcus aureus [11] = assay: Antimicrobial activity against Staphylococcus aureus isolate 5 after 16 to 18 hrs by agar dilution method
Staphylococcus aureus [12] = assay: Antimicrobial activity against Staphylococcus aureus isolate 2 after 16 to 18 hrs by agar dilution method; summary of the method: as §2
Staphylococcus aureus [13] = assay: Antimicrobial activity against Staphylococcus aureus isolate 1 after 16 to 18 hrs by agar dilution method
Staphylococcus aureus [14] = assay: Antimicrobial activity against Staphylococcus aureus isolate 10 after 16 to 18 hrs by agar dilution method
Staphylococcus aureus [15] = assay: Antimicrobial activity against Staphylococcus aureus isolate 9 after 16 to 18 hrs by agar dilution method
Staphylococcus aureus [16] = assay: Antimicrobial activity against Staphylococcus aureus isolate 7 after 16 to 18 hrs by agar dilution method; summary of the method: as §2

Compound	MIC (Staphylococcus aureus [1])	MIC (Escherichia coli)	MIC (Pseudomonas aeruginosa)	other results
CO/N=C/CC(=O)c1ccc(C)cc1	4 µg/mL (≈ 20.9 µM)	64 µg/mL (≈ 335 µM)	64 µg/mL (≈ 335 µM)	MIC (Staphylococcus aureus [2]): 8 µg/mL (≈ 41.8 µM); MIC (Staphylococcus aureus [3]): 8 µg/mL (≈ 41.8 µM); MIC (Staphylococcus aureus [4]): 8 µg/mL (≈ 41.8 µM); MIC (Staphylococcus aureus [5]): 8 µg/mL (≈ 41.8 µM); MIC (Staphylococcus aureus [6]): 8 µg/mL (≈ 41.8 µM)
Cc1ccc(C(=O)CC=O)cc1	> 64 µg/mL	> 64 µg/mL	> 64 µg/mL	–
Cc1ccc(C(=O)C/C=N/NC(N)=S)cc1	> 64 µg/mL	> 64 µg/mL	> 64 µg/mL	–
O=CCC(=O)c1ccccc1	> 64 µg/mL	> 64 µg/mL	> 64 µg/mL	–
Cc1ccc(C(=O)C/C=N/NC(N)=O)cc1	> 64 µg/mL	> 64 µg/mL	> 64 µg/mL	–
CO/N=C/CC(=O)c1ccc(C(C)C)cc1	2 µg/mL (≈ 9.12 µM)	> 64 µg/mL	> 64 µg/mL	MIC (Staphylococcus aureus [2]): 8 µg/mL (≈ 36.5 µM); MIC (Staphylococcus aureus [3]): 8 µg/mL (≈ 36.5 µM); MIC (Staphylococcus aureus [4]): 8 µg/mL (≈ 36.5 µM); MIC (Staphylococcus aureus [5]): 4 µg/mL (≈ 18.2 µM); MIC (Staphylococcus aureus [6]): 8 µg/mL (≈ 36.5 µM)
CCO/N=C/CC(=O)c1ccc(C(C)C)cc1	1 µg/mL (≈ 4.29 µM)	> 64 µg/mL	> 64 µg/mL	MIC (Staphylococcus aureus [7]): 4 µg/mL (≈ 17.1 µM); MIC (Staphylococcus aureus [2]): 16 µg/mL (≈ 68.6 µM); MIC (Staphylococcus aureus [8]): 4 µg/mL (≈ 17.1 µM); MIC (Staphylococcus aureus [3]): 8 µg/mL (≈ 34.3 µM); MIC (Staphylococcus aureus [4]): 8 µg/mL (≈ 34.3 µM); MIC (Staphylococcus aureus [9]): 8 µg/mL (≈ 34.3 µM); MIC (Staphylococcus aureus [10]): 2 µg/mL (≈ 8.57 µM); MIC (Staphylococcus aureus [11]): 1 µg/mL (≈ 4.29 µM); MIC (Staphylococcus aureus [12]): 16 µg/mL (≈ 68.6 µM); MIC (Staphylococcus aureus [5]): 8 µg/mL (≈ 34.3 µM); MIC (Staphylococcus aureus [13]): 4 µg/mL (≈ 17.1 µM); MIC (Staphylococcus aureus [14]): 4 µg/mL (≈ 17.1 µM); MIC (Staphylococcus aureus [6]): 16 µg/mL (≈ 68.6 µM); MIC (Staphylococcus aureus [15]): 4 µg/mL (≈ 17.1 µM); MIC (Staphylococcus aureus [16]): 8 µg/mL (≈ 34.3 µM)
NC(=S)N/N=C/CC(=O)c1ccccc1	> 64 µg/mL	> 64 µg/mL	> 64 µg/mL	–
CC[C@H]1OC(=O)[C@H](C)[C@@H](O[C@H]2C[C@@](C)(OC)[C@@H](O)[C@H](C)O2)[C@H](C)[C@@H](O[C@@H]2O[C@H](C)C[C@H](N(C)C)[C@H]2O)[C@](C)(OC)C[C@@H](C)C(=O)[C@H](C)[C@@H](O)[C@]1(C)O [CLARITHROMYCIN]	0.12 µg/mL (≈ 0.16 µM)	32 µg/mL (≈ 42.8 µM)	> 64 µg/mL	–
CCCCCCCCCC(=O)CC=O [HOUTTUYNIN]	32 µg/mL (≈ 161 µM)	–	–	MIC (Staphylococcus aureus [2]): 16 µg/mL (≈ 80.7 µM); MIC (Staphylococcus aureus [3]): 16 µg/mL (≈ 80.7 µM); MIC (Staphylococcus aureus [4]): 16 µg/mL (≈ 80.7 µM); MIC (Staphylococcus aureus [5]): 16 µg/mL (≈ 80.7 µM); MIC (Staphylococcus aureus [6]): 16 µg/mL (≈ 80.7 µM)
C[C@H]1COc2c(N3CCN(C)CC3)c(F)cc3c(=O)c(C(=O)O)cn1c23.C[C@H]1COc2c(N3CCN(C)CC3)c(F)cc3c(=O)c(C(=O)O)cn1c23.O [LEVOFLOXACIN]	0.25 µg/mL	0.025 µg/mL	0.5 µg/mL	MIC (Staphylococcus aureus [7]): 0.25 µg/mL; MIC (Staphylococcus aureus [2]): 16 µg/mL; MIC (Staphylococcus aureus [8]): 0.5 µg/mL; MIC (Staphylococcus aureus [3]): 16 µg/mL; MIC (Staphylococcus aureus [4]): 8 µg/mL; MIC (Staphylococcus aureus [9]): 0.25 µg/mL; MIC (Staphylococcus aureus [10]): 0.25 µg/mL; MIC (Staphylococcus aureus [11]): 0.125 µg/mL; MIC (Staphylococcus aureus [12]): 0.5 µg/mL; MIC (Staphylococcus aureus [5]): 16 µg/mL; MIC (Staphylococcus aureus [13]): 0.25 µg/mL; MIC (Staphylococcus aureus [14]): 0.5 µg/mL; MIC (Staphylococcus aureus [6]): 8 µg/mL; MIC (Staphylococcus aureus [15]): 0.25 µg/mL; MIC (Staphylococcus aureus [16]): 0.25 µg/mL
CCCCCCCCCC(=O)CC(O)S(=O)(=O)[O-].[Na+] (configuration not stated) [SODIUM HOUTTUYFONATE]	–	–	–	MIC (Staphylococcus aureus [7]): 64 µg/mL; MIC (Staphylococcus aureus [8]): 64 µg/mL; MIC (Staphylococcus aureus [9]): 64 µg/mL; MIC (Staphylococcus aureus [10]): 64 µg/mL; MIC (Staphylococcus aureus [11]): 32 µg/mL; MIC (Staphylococcus aureus [12]): 64 µg/mL; MIC (Staphylococcus aureus [13]): 64 µg/mL; MIC (Staphylococcus aureus [14]): 32 µg/mL; MIC (Staphylococcus aureus [15]): 64 µg/mL; MIC (Staphylococcus aureus [16]): 64 µg/mL

More lines, main results first:

MIC (Staphylococcus aureus [1])	MIC (Escherichia coli)	MIC (Pseudomonas aeruginosa)	Compound	other results
> 64 µg/mL	> 64 µg/mL	> 64 µg/mL	CCCCCc1ccc(C(=O)CC(O)S(=O)(=O)[O-])cc1.[Na+] (configuration not stated)	–
4 µg/mL (≈ 19.5 µM)	> 64 µg/mL	> 64 µg/mL	CCc1ccc(C(=O)C/C=N/OC)cc1	–
64 µg/mL (≈ 361 µM)	> 64 µg/mL	> 64 µg/mL	Cc1ccc(C(=O)C/C=N/O)cc1	–
64 µg/mL (≈ 361 µM)	> 64 µg/mL	> 64 µg/mL	CO/N=C/CC(=O)c1ccccc1	–
4 µg/mL (≈ 16.2 µM)	64 µg/mL (≈ 259 µM)	64 µg/mL (≈ 259 µM)	CCCCCc1ccc(C(=O)C/C=N/OC)cc1	–
4 µg/mL (≈ 18.2 µM)	> 64 µg/mL	> 64 µg/mL	CCO/N=C/CC(=O)c1ccc(CC)cc1	–
> 64 µg/mL	> 64 µg/mL	> 64 µg/mL	CC(C)c1ccc(C(=O)CC(O)S(=O)(=O)[O-])cc1.[Na+] (configuration not stated)	–
> 64 µg/mL	> 64 µg/mL	> 64 µg/mL	NC(=O)N/N=C/CC(=O)c1ccccc1	–
32 µg/mL (≈ 137 µM)	> 64 µg/mL	> 64 µg/mL	CCc1ccc(/C(C/C=N/OC)=N\OC)cc1	–
4 µg/mL (≈ 15.3 µM)	> 64 µg/mL	> 64 µg/mL	CCCCCc1ccc(C(=O)C/C=N/OCC)cc1	–
4 µg/mL (≈ 19.5 µM)	64 µg/mL (≈ 312 µM)	64 µg/mL (≈ 312 µM)	CCO/N=C/CC(=O)c1ccc(C)cc1	–
32 µg/mL (≈ 122 µM)	> 64 µg/mL	> 64 µg/mL	CCO/N=C(/C/C=N/OCC)c1ccc(CC)cc1	–
32 µg/mL (≈ 129 µM)	> 64 µg/mL	> 64 µg/mL	CO/N=C(/C/C=N/OC)c1ccc(C(C)C)cc1	–
32 µg/mL (≈ 116 µM)	> 64 µg/mL	> 64 µg/mL	CCO/N=C(/C/C=N/OCC)c1ccc(C(C)C)cc1	–
64 µg/mL (≈ 210 µM)	> 64 µg/mL	> 64 µg/mL	CCCCCc1ccc(/C(C/C=N/OCC)=N\OCC)cc1	–
64 µg/mL (≈ 392 µM)	> 64 µg/mL	> 64 µg/mL	O=C(C/C=N/O)c1ccccc1	–
64 µg/mL (≈ 232 µM)	> 64 µg/mL	> 64 µg/mL	CCCCCc1ccc(/C(C/C=N/OC)=N\OC)cc1	–
